Data set [1] has as its target Signal transducer and activator of transcription 2 (Homo sapiens, UniProt P52630). The data set is described as follows: Induction of STAT2 degradation in human SUP-M2 cells at 0.25 to 100 uM incubated for 14 hrs by Western blot analysis. In kind it is cell-based. The following applies: SUPM2, dose 0.25-100 µM. The procedure, abridged:
(§1)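 SU-DHL-1 or SUP-M2 cells treated over 25 nM to 100 μM. STAT family proteins assessed by Western blot.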

Data set [2] concerns the target T1, Signal transducer and activator of transcription 3 (Homo sapiens, UniProt P40763). Nature of the data set: Induction of STAT3 degradation in human SUP-M2 cells at 0.25 to 100 uM incubated for 14 hrs by Western blot analysis. It counts as cell-based. The following applies: SUPM2, dose 0.25-100 µM. Background: A western blot detects proteins with antibodies after separation by electrophoresis.

Data set [3] concerns the target T2, Signal transducer and activator of transcription 1-alpha/beta (Homo sapiens) (UniProt P42224).
T2 sequence (whole entry): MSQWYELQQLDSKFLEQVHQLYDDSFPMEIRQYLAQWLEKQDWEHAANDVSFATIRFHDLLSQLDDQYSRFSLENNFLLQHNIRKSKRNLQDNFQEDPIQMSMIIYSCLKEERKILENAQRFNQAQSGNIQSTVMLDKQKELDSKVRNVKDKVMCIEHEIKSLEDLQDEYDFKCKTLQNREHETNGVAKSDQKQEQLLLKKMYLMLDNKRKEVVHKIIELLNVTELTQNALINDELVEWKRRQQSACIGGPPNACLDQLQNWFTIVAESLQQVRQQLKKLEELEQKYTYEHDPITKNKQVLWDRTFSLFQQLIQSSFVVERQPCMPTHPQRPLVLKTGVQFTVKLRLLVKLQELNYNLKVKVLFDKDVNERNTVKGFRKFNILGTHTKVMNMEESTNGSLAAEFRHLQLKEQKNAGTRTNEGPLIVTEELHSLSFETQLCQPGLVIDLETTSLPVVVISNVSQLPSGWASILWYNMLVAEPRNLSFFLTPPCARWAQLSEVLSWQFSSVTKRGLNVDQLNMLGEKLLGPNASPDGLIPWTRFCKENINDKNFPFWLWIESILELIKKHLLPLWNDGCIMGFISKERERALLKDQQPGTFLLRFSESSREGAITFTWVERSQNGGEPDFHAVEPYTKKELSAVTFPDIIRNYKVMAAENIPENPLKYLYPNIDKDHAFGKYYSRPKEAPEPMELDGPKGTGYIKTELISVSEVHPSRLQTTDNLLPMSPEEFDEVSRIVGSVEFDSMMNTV
The data set is described as follows: Induction of STAT1 degradation in human MOLM16 cells at 0.25 to 100 uM incubated for 4 hrs by Western blot analysis. It counts as cell-based. The following applies: dose 0.25-100 µM. The procedure, abridged: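 MOLM-16 cells treated for 4 h over 25 nM to 100 μM. STAT proteins assessed by Western blot with GAPDH as loading control.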

The target of data set [4] is T2, Signal transducer and activator of transcription 1-alpha/beta (Homo sapiens). The data set is described as follows: Induction of STAT1 degradation in human SU-DHL-1 cells at 0.25 to 100 uM incubated for 14 hrs by Western blot analysis. It counts as cell-based. The following applies: dose 0.25-100 µM. The procedure, abridged:
as §1

The target in data set [5] is T1, Signal transducer and activator of transcription 3. Nature of the data set: Induction of STAT3 degradation in human SU-DHL-1 cells at 0.25 to 100 uM incubated for 14 hrs by Western blot analysis. The following applies: dose 0.25-100 µM. It counts as cell-based.
Data set [6] is described as follows: Antiproliferative activity against human MOLM-16 cells assessed as cell growth inhibition incubated for 4 days by CellTiter-Glo asssay. In kind it is functional, cell-based. The following applies: MOLM16, 96 h. The procedure, abridged:
(§2)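 Growth inhibition tested in MOLM-16 acute leukemia and SU-DHL-1 and SUP-M2 lymphoma cell lines.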
(In general: Cellular ATP, detected with luciferase, serves as a proxy for viable cell number.)

Data set [7] relates to SU-DHL-1. The data set is described as follows: Induction of STAT4 expression in human SU-DHL-1 cells at 0.25 to 100 uM incubated for 4 hrs by Western blot analysis. The following applies: dose 0.25-100 µM. In kind it is functional, cell-based.
Data set [8] concerns SU-DHL-1. Nature of the data set: Antiproliferative activity against human SU-DHL-1 cells assessed as cell growth inhibition incubated for 4 days by CellTiter-Glo asssay. It counts as functional, cell-based. The following applies: SU-DHL-1, 96 h. The procedure, abridged: as §2
In data set [9] the target is T3, Signal transducer and activator of transcription 5A (Homo sapiens) (UniProt P42229).
T3 sequence (whole entry): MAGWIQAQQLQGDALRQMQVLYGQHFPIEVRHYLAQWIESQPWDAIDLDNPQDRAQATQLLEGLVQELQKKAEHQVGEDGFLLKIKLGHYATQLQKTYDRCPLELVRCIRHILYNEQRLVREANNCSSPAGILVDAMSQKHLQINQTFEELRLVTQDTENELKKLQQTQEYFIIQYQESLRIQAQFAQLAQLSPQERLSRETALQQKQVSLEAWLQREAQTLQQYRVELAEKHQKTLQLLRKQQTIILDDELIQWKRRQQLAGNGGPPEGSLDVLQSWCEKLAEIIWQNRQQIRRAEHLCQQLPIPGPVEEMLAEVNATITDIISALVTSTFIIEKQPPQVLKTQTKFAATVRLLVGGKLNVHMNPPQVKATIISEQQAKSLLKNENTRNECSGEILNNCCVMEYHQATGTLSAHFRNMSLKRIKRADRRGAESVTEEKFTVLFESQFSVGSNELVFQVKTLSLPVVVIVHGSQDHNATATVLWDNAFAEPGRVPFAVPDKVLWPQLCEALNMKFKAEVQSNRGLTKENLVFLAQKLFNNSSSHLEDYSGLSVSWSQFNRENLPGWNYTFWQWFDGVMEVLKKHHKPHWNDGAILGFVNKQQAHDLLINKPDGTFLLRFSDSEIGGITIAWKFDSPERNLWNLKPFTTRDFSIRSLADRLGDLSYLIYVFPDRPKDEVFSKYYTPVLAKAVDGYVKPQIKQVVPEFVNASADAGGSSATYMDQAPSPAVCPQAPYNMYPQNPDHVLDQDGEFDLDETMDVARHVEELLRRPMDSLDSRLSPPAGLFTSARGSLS
The data set is described as follows: Induction of STAT5 degradation in human SUP-M2 cells at 0.25 to 100 uM incubated for 14 hrs by Western blot analysis. It counts as cell-based. The following applies: SUPM2, dose 0.25-100 µM.

The target in data set [10] is T2, Signal transducer and activator of transcription 1-alpha/beta (Homo sapiens). Nature of the data set: Induction of STAT1 degradation in human SUP-M2 cells at 0.25 to 100 uM incubated for 14 hrs by Western blot analysis. In kind it is cell-based. The following applies: SUPM2, dose 0.25-100 µM. The procedure, abridged:
as §1

The nature of data set [11]: Drug uptake in SCID mouse xenografted with human MOLM16 cells assessed as drug level in tumor tissue at 50 mg/kg, iv measured after 6 hrs by LC-MS/MS. In kind it is ADME, organism-based. The following applies: read-out: Drug uptake. The procedure, abridged: (§3)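 SCID mice bearing MOLM-16 xenografts given a single iv dose of 50 mg/kg. Concentrations of parent and hydrolysis product measured in plasma (ng/mL) and tumor tissue (ng/g) at 1, 6 and 24 h.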
For orientation: Xenograft models place foreign cells or tissue in a host animal.

Data set [12] is described as follows: Drug uptake in SCID mouse xenografted with human MOLM16 cells assessed as drug level in plasma at 50 mg/kg, iv measured after 24 hrs by LC-MS/MS. In kind it is ADME, organism-based. The procedure, abridged:
as §3

Data set [13] concerns the target T1, Signal transducer and activator of transcription 3. Nature of the data set: Binding affinity to recombinant STAT3 (unknown origin) assessed as inhibition constant incubated for 1 hr by fluorescence polarization assay. The procedure, abridged: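 Competitive fluorescence-polarization binding assay with recombinant human STAT3 protein. Ki derived from competitive binding curves.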

By IC50 is commonly meant the concentration needed to halve the response being measured. As a reminder, the Ki is a measure of affinity in units of concentration, obtained from inhibition or displacement.

Active and inactive are the calls of the source. No cut-off for these calls is given here.

T1 sequence (P40763 whole entry): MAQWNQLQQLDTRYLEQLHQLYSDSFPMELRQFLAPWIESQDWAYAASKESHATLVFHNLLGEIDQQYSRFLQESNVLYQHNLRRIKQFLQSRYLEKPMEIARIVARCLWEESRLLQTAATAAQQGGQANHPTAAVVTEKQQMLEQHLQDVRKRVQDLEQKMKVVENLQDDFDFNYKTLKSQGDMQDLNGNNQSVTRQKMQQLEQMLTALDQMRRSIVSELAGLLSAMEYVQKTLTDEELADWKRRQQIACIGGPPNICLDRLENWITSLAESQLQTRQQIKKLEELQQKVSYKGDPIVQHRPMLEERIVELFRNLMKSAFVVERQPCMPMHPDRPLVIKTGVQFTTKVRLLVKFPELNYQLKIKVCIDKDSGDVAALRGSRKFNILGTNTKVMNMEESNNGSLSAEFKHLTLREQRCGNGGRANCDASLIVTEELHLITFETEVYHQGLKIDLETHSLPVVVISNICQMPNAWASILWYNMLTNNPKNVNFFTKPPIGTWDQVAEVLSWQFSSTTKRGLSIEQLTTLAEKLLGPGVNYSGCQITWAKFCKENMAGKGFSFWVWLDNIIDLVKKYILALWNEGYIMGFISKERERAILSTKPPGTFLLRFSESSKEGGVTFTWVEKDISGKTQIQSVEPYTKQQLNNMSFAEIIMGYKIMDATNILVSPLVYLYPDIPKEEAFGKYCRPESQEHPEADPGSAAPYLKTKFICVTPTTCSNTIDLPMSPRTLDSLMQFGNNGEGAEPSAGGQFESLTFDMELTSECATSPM
Signal transducer and activator of transcription 2, sequence (P52630 whole entry): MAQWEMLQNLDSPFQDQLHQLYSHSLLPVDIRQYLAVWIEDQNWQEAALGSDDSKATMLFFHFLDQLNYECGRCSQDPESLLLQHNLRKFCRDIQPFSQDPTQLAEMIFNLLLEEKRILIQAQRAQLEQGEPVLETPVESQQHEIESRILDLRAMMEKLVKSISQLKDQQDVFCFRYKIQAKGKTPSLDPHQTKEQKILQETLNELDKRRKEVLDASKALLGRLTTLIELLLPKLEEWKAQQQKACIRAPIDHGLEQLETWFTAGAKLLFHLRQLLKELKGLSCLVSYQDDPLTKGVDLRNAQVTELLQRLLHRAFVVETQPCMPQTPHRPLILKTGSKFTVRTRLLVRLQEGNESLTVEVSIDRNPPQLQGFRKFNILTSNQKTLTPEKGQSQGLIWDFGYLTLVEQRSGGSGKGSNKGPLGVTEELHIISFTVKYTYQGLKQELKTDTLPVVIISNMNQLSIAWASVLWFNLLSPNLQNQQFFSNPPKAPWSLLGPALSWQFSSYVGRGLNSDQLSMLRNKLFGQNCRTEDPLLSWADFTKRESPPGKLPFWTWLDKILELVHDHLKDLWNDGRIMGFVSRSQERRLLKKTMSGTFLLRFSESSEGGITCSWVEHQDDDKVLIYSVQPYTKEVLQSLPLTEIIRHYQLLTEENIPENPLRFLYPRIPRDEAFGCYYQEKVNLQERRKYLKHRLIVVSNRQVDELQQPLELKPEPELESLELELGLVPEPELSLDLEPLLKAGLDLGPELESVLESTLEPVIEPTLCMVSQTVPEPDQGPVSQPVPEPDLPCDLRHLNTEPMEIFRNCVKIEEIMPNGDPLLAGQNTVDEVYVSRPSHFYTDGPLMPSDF

Regarding `CC(=O)N1CC[C@H]2CC[C@@H](C(=O)N[C@@H](CCC(N)=O)C(=O)NC(c3ccccc3)c3ccccc3)N2C(=O)[C@@H](NC(=O)c2cc3cc(C(F)(F)P(=O)(O)O)ccc3[nH]2)C1`, the result in data set [1], in data set [2], in [3], in data set [4], in data set [5] and in [7] was inactive. Moreover, the outcome in data set [9] and in data set [10] was inactive. For the same molecule, the IC50 in data set [6] and in [8] was greater than 10000 nM in each case.

In the case of `CC(=O)N1CC[C@H]2CC[C@@H](C(=O)N[C@@H](CCC(N)=O)C(=O)NC(c3ccccc3)c3ccccc3)N2C(=O)[C@@H](NC(=O)c2cc3cc(C(=O)P(=O)(O)O)ccc3[nH]2)C1`, the outcome in data set [1], in [2], in data set [3], in [4], in data set [5] and in data set [7] was inactive. The result in data set [9] and in data set [10] was inactive. Also, the IC50 in data set [6] and in data set [8] was greater than 10000 nM throughout.

Take `NC(=O)CC[C@H](NC(=O)[C@@H]1CC[C@@H]2CCN(C(=O)CCCCCC#Cc3cccc4c3CN(C3CCC(=O)NC3=O)C4=O)C[C@H](NC(=O)c3cc4cc(C(=O)P(=O)(O)O)ccc4[nH]3)C(=O)N21)C(=O)NC(c1ccccc1)c1ccccc1` (stereo not given in full): the result in [1], in data set [3], in data set [4], in data set [9] and in [10] was inactive. The outcome in [2], in [5] and in data set [7] was Active. In addition, in [11], the concentration at 6 h turned out to be 4780 ng/g. The IC50 in [6] was determined as 170 nM; in data set [8] it was 2600 nM. Besides, the concentration at 24 h in [12] worked out at 1360 ng/mL. In addition, the Ki in [13] is 5.1 nM.

In the case of `NC(=O)CC[C@H](NC(=O)[C@@H]1CC[C@@H]2CCN(C(=O)CCCCCC#Cc3cccc4c3CN(C3CCC(=O)NC3=O)C4=O)C[C@H](NC(=O)c3cc4cc(C(F)(F)P(=O)(O)O)ccc4[nH]3)C(=O)N21)C(=O)NC(c1ccccc1)c1ccccc1` (stereo not given in full), the concentration at 6 h in data set [11] stood at 580 ng/g. For the same molecule, the outcome in [5] was inactive. Besides, the figures for the IC50 in [6] and in data set [8] were 180 nM and 3400 nM, respectively. Moreover, the outcome in data set [7] was Active. The concentration at 24 h in data set [12] was 58 ng/mL. Further, in data set [13], the Ki was determined as 11.7 nM.

The values are drawn from ChEMBL document CHEMBL4706770, “SD-91 as A Potent and Selective STAT3 Degrader Capable of Achieving Complete and Long-Lasting Tumor Regression” (ACS Med Chem Lett, 2021).
